This is a sample that favours compounds with a hit; in the whole collection about 3.5% have one here.
PRMT1 FP inh – PRMT1 (human) inhibition, primary screen; Q99873; recombinant PRMT1, activity-based probe fluorescence polarization; inhibition, % at 2.79 µM; 370,000 tested, 1.3% active;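 active = inhibition above about 21% made by adding two undisclosed values, limit read from the data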
Target sequence (Q99873 whole entry, looked up): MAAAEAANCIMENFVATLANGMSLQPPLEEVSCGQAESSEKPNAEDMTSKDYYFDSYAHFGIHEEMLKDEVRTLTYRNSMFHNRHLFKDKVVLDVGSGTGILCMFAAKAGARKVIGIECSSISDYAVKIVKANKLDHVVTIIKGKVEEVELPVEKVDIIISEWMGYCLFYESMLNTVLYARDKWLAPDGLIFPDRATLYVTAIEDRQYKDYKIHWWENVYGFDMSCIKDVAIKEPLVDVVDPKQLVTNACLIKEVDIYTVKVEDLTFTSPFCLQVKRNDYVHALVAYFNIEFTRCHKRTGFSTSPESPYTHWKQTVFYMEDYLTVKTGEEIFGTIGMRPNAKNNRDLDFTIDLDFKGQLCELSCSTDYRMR
rCAG binder – binds r(CAG) RNA repeats; AID 651821; 370,000 tested, 1.3% active; inhibition, % at 3 µM; r(CAG) RNA repeat, TO-PRO-1 dye displacement fluorescence;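 active = inhibition above the plate cutoff, the mean of all test compounds on that plate plus 3 SD, cut at about 35% in these data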;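 note: 0% = DMSO alone and 100% = 100 µM mitoxantrone as full dye displacement; higher means more dye released from RNA so lower well fluorescence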
TCR-CD3 inh – blocks the human TCR-CD3 interaction | TAMRA-labeled TCR probe fluorescence, biochemical | inhibition, % at 9.4 µM | 360,000 tested, 0.37% active; in the data active = inhibition above about 19%;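 note: recombinant mutant TCR 2C K166C tagged with TAMRA read by polarization; 0% = receptor in buffer alone and 100% = receptor with positive control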
ABHD4 inh – inhibits mouse alpha/beta hydrolase domain 4; AID 720543; 370,000 tested, 0.54% active; Q8VD66; purified mABHD4, FP-Rh probe fluorescence polarization; inhibition, % at 8.92 µM;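 active = inhibition exceeding the mean over every tested compound plus 3 SD, cut at about 30% in these data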;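 note: 0% = plate median of compound wells and 100% = S159A mutant with DMSO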
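Test system: mABHD4 protein | Buffer or medium: HEPES pH 7.0 buffer, 150 mM NaCl, 0.01% Pluronic F-127 | Probe or stimulus: FP-Rh fluorescent activity-based probe, added after compound pre-incubation | Timing: Pre-incubation 45 min, probe exposure 60 min, at 25 °C | Technique: Fluorescence polarization, excitation 525 nm, emission 598 nm, BODIPY TMR filters | Repeats: Single well per compound (singlicate)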
HTRA1 inhibitor – HTRA1 (human) protease inhibition; recombinant HTRA1, FP-rhodamine activity-based probe, fluorescence polarization; 340,000 tested, 0.5% active; AID 504803; inhibition, % at 5.96 µM; Q92743; in the data active = inhibition above about 36%;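 note: 0% = enzyme with DMSO and 100% = wells lacking enzyme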
SIAE inh – human SIAE inhibition, primary screen; Q9HAT2; SIAE FP-Rh probe binding, fluorescence polarization; inhibition, % at 9.66 µM; 370,000 tested, 0.69% active;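 active = inhibition above a cutoff: mean of compounds within the control limits plus 3 SD of those, cut at about 17% in these data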;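 note: 0% = plate median of compound wells and 100% = probe without SIAE protein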
PRMT1 inh conf – PRMT1 (human) inhibition, FP confirmation | shares compounds with PRMT1 FP inh | recombinant His-PRMT1, activity-based probe fluorescence polarization | inhibition, % at 2.79 µM | 3,300 tested, 42% active | AID 687036;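 active = mean inhibition across replicates above the hit cutoff derived for the earlier primary screen, cut at about 22% in these data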
ABHD4 confirm – ABHD4 (mouse) inhibition, FP confirmation; purified mABHD4, FP-Rh probe fluorescence polarization; 1,800 tested, 55% active; inhibition, % at 8.92 µM; AID 720658; shares compounds with ABHD4 inh;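 active = mean inhibition across replicates above the hit cutoff set in the primary screen, cut at about 30% in these data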;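 note: 0% = wild-type ABHD4 with DMSO and 100% = catalytically dead S159A mutant with DMSO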
* hit, by the source's call; . = no result given.

SMILES	PRMT1 FP inh	rCAG binder	TCR-CD3 inh	ABHD4 inh	HTRA1 inhibitor	SIAE inh	PRMT1 inh conf	ABHD4 confirm
O=[N+]([O-])c1ccccc1S(=O)(=O)Nc1ccc(S(=O)(=O)Nc2nccs2)cc1	2.0	3.5	1.7	0.5	-1.9	1.5	.	.
O=C(O)CSc1cc(NS(=O)(=O)c2cccc([N+](=O)[O-])c2)c2ccccc2c1O	62.5*	26.8	-5.5	40.7*	21.6	11.1	94.7*	34.5*
CCCCCC(=O)Nc1cc(S(=O)(=O)O)cc2cc(S(=O)(=O)O)cc(O)c12	44.6*	43.4*	16.1	48.9*	23.3	10.8	56.7*	64.5*
O=C(Nc1ccc(C(=O)O)cc1)/C(=C\c1ccco1)NC(=O)c1ccc(Br)cc1	34.5*	17.2	-1.8	-5.6	-4.0	1.9	3.1	.
CC1=C(C(=O)OC(C)C)C(c2ccc(Cl)cc2)n2c(s/c(=C\c3ccc(OCC(=O)O)cc3)c2=O)=N1 (stereo not drawn)	13.0	27.4	-3.1	-3.8	-11.8	-13.7	.	.
O=c1ccc2cc(O)c(O)cc2o1	32.4*	9.0	15.0	50.2*	2.7	6.2	3.0	2.3
C[C@@H]1CN([C@@H](C)COC(=O)C(C)(C)C)C(=O)c2cc(NC(=O)Nc3ccccc3)ccc2O[C@@H](C)CCCCO[C@H]1CN(C)S(=O)(=O)c1ccc(F)cc1	-2.0	.	.	-31.1	.	-10.8	.	.
COC(=O)c1ccc(NCc2c(O)ccc(O)c2Br)cc1Cl	82.5*	23.0	-1.8	30.6*	-14.4	11.9	15.1	37.3*
Cc1nc(SC2CC(=O)N(c3ccccc3)C2=O)n[nH]1 (stereo not drawn)	50.3*	5.7	-1.1	0.3	8.8	2.2	62.6*	.
O=S(=O)(Nc1cc(Sc2cccc3cccnc23)c(O)c2ccccc12)c1ccccc1	91.2*	-4.8	7.9	42.0*	.	16.6	67.2*	17.4
O=C1OC(/C(=C\Nc2cc(Cl)ccc2O)[N+](=O)[O-])c2ccccc21 (stereo not drawn)	29.0*	2.5	-0.7	42.0*	5.5	4.5	-0.4	7.9
COC(=O)C1=C(C)N(C)C(=NCc2ccccc2C(F)(F)F)NC1CCc1ccccc1 (stereo not drawn)	-3.8	5.5	9.1	2.5	.	5.0	.	.
Cc1cccc(C)c1NC(=O)CSCC(=O)c1ccc(O)c(O)c1	39.4*	9.9	5.1	31.7*	30.0	-0.4	62.1*	27.4
Cc1ccc(C)c(N2CCN(C(=O)c3ccc4nc(-c5ccco5)c(-c5ccco5)nc4c3)CC2)c1	44.0*	29.4	17.4	41.7*	7.2	13.9	19.4	-1.3
O=C1/C(=C\c2ccco2)SC(=S)N1C1CCS(=O)(=O)C1 (stereo not drawn)	25.3*	31.0	8.8	35.3*	.	6.9	1.7	-2.6
O=C(Nc1cccc([N+](=O)[O-])c1)NC1CCCCN(Cc2ccc(Cl)cc2)C1=O (stereo not drawn)	-3.0	3.0	.	7.4	.	-9.7	.	.
COc1ccc(CNC(=O)c2sc3nc(C)c(Cl)c(C)c3c2N)cc1	9.2	4.4	.	3.7	.	-3.8	.	.
O=C(c1cccs1)C1CCN(c2ncnc3sccc23)CC1	-1.5	.	.	-3.7	.	2.0	.	.
CCC(=O)Nc1cc(OC)c(NC(=S)Nc2ccccc2CC)cc1OC	47.1*	1.6	2.8	42.6*	4.3	11.2	-2.8	-4.7
O=C(CN1c2ccccc2Sc2ccccc21)N/N=C/c1ccc(Cl)cc1Cl	9.6	-1.0	0.8	16.6	-3.3	8.0	.	.
COC(=O)[C@]12C[C@H](CC(=O)N3CCN(C(=O)C4CC4)CC3)C(=O)N(CCc3ccc(OC)c(OC)c3)C1=C[C@H](COCc1ccccc1)O[C@@H]2C	-3.3	-0.2	.	2.3	.	1.7	.	.
Cc1ccc(S(=O)(=O)Oc2ccc(/C=C3/C(=N)N4C(=NC3=O)SN=C4S(C)(=O)=O)cc2)cc1	-2.5	31.8	0.4	0.2	-14.5	-19.0	.	.
O=C(CSc1nnc(-c2ccccn2)n1-c1ccccc1)c1ccc2c(c1)OCO2	-1.3	4.0	.	5.3	.	-0.8	.	.
CC(C)CC1=NN2C(=N)/C(=C\c3coc4ccccc4c3=O)C(=O)N=C2S1	34.2*	-178.0	-2.3	3.1	-23.7	-19.3	47.9*	.
CC(C)CN1C(=O)[C@]2(CC(=O)N(C)C2c2ccccc2)c2cc(-n3cc(CCc4ccccc4)nn3)ccc21 (stereo partly drawn)	-1.5	-0.7	.	0.0	.	9.4	.	.
O=C(CSc1nnc(-c2cccs2)n1Cc1ccco1)Nc1ccc(OCc2ccccc2)cc1	7.9	8.8	.	-21.9	.	-15.4	.	.
O=C(/C=C/c1ccc(-c2ccccc2[N+](=O)[O-])o1)c1ccccc1	28.3*	20.0	-2.8	31.6*	-23.8	12.4	-1.6	10.6

Screening data deposited in PubChem BioAssay by The Scripps Research Institute Molecular Screening Center.
